The text below walks through data of ChEMBL document CHEMBL1148114, “New antiinfective and human 5-HT2 receptor binding natural and semisynthetic compounds from the Jamaican sponge Smenospongia aurea” (J Nat Prod, 2002).

Data set [1] is described as follows: Selectivity index, ratio of IC50 for african green monkey (Cercopithecus aethiops) Vero cells to IC50 for Plasmodium falciparum D6. The class given is toxicity, cell-based. The settings on record: read-out: Selectivity Index.
For a further data set, the species on record is Homo sapiens. The data set can be described thus: Displacement of [3H]methylspiperone form human cloned dopamine 4.2 receptor. A general note: Displacement assays read how much labelled ligand stays bound in the presence of the test substance.
The next data set relates to Plasmodium falciparum. The experiment in a line: Antimalarial activity against Plasmodium falciparum D6. The class given is functional, organism-based.
In a further data set the test system is Vero. The data set can be described thus: Cytotoxicity against african green monkey Vero cells at 4.76 ug/mL. The class given is cell-based. The settings on record: chlorocebus sabaeus. The method, boiled down:
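Vero (African green monkey kidney) cells exposed to compound at 4.76 µg/mL to assess cytotoxicity.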

The target in data set [2] is T1, Plasmepsin II (Plasmodium falciparum, UniProt P46925). The experiment in a line: Inhibition of Plasmodium falciparum plasmepsin-2 by FRET assay.
The target of data set [3] is T1, Plasmepsin II. The experiment in a line: Inhibition of Plasmodium falciparum plasmepsin-2 by fluorescence polarization assay. For orientation: Polarisation of emitted light reports the rotation of a fluorescent probe.
Data set [4] has as its target T2, 5-hydroxytryptamine receptor 2A (Homo sapiens, UniProt P28223). The data set can be described thus: Displacement of [3H]methylspiperone form human cloned 5HT2A receptor expressed in african green monkey COS7 cells by scintillation spectroscopy. The class given is cell-based, COS-7. The essentials: (§1)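 Transiently CaPO4-transfected COS-7 membranes carrying human 5-HT2A ([3H]methylspiperone) or 5-HT2C ([3H]mesulergine); equilibrium competition in 50 mM Tris pH 7.4, 2 h at 25 °C; nonspecific binding with 10 µM mianserin; filtration on PEI-treated GF/C, scintillation counting. Compounds from 10 mM DMSO stock diluted ≥1:100. Triplicate points, three experiments; Ki via Cheng-Prusoff, geometric means.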

Data set [5] deals with T3, 5-hydroxytryptamine receptor 2C (Homo sapiens, UniProt P28335).
T3 sequence (P28335 whole entry): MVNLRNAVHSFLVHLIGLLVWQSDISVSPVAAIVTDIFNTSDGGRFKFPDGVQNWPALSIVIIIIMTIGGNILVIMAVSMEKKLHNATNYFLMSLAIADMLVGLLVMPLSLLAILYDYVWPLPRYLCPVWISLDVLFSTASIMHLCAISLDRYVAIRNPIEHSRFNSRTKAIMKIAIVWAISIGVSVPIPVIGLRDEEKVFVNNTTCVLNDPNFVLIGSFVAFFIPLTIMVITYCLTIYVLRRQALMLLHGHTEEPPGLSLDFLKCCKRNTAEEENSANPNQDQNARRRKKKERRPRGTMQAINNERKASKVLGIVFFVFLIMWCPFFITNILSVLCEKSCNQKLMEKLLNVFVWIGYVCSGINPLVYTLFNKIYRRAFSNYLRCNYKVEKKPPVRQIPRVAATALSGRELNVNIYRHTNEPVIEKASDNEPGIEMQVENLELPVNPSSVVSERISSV
The experiment in a line: Displacement of [3H]mesulergine form human cloned 5HT2C receptor expressed in african green monkey COS7 cells by scintillation spectroscopy. The class given is cell-based, COS-7. The essentials: as §1

The test system of data set [6] is Mycobacterium tuberculosis. The experiment in a line: Antitubercular activity against Mycobacterium tuberculosis H37Rv at 6.25 ug/mL. The data set is classed as functional.
Data set [7] relates to Mycobacterium tuberculosis. The experiment in a line: Antitubercular activity against Mycobacterium tuberculosis H37Rv. The data set is classed as functional. The settings on record: for MIC: Mycobacterium tuberculosis, H37Rv.
Data set [8] has as its target T3, 5-hydroxytryptamine receptor 2C. The experiment in a line: Displacement of [3H]mesulergine form human cloned 5HT2C receptor expressed in african green monkey COS7 cells at 30 uM by scintillation spectroscopy. The data set is classed as cell-based. The following applies: cos-7. The method, boiled down:
(§2)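 Single-point competition on transfected COS-7 membranes (human 5-HT2A with [3H]methylspiperone; 5-HT2C with [3H]mesulergine), 50 mM Tris pH 7.4, 2 h at 25 °C; 10 µM mianserin defines nonspecific binding; filter-bound radioactivity counted by scintillation. DMSO stock 10 mM, diluted at least 1:100 in assay.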

The target of data set [9] is T2, 5-hydroxytryptamine receptor 2A. The experiment in a line: Displacement of [3H]methylspiperone form human cloned 5HT2A receptor expressed in african green monkey COS7 cells at 30 uM by scintillation spectroscopy. The settings on record: cos-7. The class given is cell-based. The method, boiled down: as §2
[10] abbreviates: Plasmodium falciparum, D6, read-out: IC50.

In brackets after ≈: the same amount, converted by molar mass. Activity calls are given as the source filed them. The calls are words filed in the database; no cut-off is given here.

T2 sequence (P28223 whole entry): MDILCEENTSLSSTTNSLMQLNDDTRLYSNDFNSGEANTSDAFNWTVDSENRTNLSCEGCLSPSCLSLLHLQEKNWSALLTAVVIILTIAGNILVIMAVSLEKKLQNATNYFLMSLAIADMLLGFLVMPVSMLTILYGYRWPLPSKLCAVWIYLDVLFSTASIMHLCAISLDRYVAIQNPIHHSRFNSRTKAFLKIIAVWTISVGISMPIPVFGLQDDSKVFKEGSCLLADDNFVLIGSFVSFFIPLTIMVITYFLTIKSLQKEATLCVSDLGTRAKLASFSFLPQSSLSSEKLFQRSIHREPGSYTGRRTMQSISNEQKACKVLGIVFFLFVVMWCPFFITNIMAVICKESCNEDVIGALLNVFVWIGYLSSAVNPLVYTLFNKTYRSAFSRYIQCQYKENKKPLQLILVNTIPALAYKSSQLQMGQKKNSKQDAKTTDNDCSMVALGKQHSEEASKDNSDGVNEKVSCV
T1 sequence (P46925 whole entry): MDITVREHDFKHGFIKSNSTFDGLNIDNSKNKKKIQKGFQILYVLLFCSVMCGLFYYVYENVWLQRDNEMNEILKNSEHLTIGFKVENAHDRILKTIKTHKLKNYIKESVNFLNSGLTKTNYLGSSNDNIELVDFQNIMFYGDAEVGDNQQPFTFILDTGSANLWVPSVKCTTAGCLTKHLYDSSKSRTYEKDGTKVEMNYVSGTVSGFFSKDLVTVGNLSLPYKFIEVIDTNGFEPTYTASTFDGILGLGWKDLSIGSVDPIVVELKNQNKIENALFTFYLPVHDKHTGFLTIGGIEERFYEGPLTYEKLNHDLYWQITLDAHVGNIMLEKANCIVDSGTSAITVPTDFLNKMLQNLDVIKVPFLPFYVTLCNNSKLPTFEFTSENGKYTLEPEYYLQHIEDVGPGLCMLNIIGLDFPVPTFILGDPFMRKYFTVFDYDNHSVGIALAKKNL

Regarding `CN1C(=N)N/C(=C/c2c[nH]c3cc(Br)ccc23)C1=O`, the selectivity ratio in data set [1] is over 4.3. For the same molecule, the outcome in the data set filed under Homo sapiens was inactive. The concentration for half-maximal inhibition (IC50) was 1.1 µg/mL (≈ 3.45 µM) with Plasmodium falciparum (setting [10]), 53000 nM against Plasmepsin II [2] and 66000 nM against Plasmepsin II [3]. In addition, the Activity entry in the data set with Vero is listed as “Non-toxic”. The inhibition constant Ki in data set [4] was over 100000 nM; in data set [5] it was 2300 nM. Also, the inhibition in [4] (COS-7, concentration not given here) is 10%.
Consider `CC/N=C1\N(C)C(=O)/C(=C\c2c[nH]c3ccccc23)N1C`, for which the result in the data set listed under Homo sapiens was inactive. The half-inhibitory concentration (IC50) result in the data set with Plasmodium falciparum is given as “Not Active”. Also, the Activity result in the data set with Vero is “Non-toxic”. For the same molecule, the Ki in data set [4] came out at 1700 nM; in data set [5], 3500 nM.
The molecule `C[C@H]1CC[C@H]2C(C)(C)CCC[C@]23Oc2ccc(O)cc2C[C@]13C` [AUREOL] had an inhibition at 6.25 µg/mL in data set [6] of 31%. Besides, in the data set filed under Homo sapiens, the result was inactive. Further, the IC50 entry in the data set with Plasmodium falciparum is listed as “Not Active”. Further, the Activity entry in the data set with Vero is on record as “Non-toxic”. Also, in [7], the “inhibition (INH)” value came out at 31% and the MIC is over 6.25 µg/mL.
`O=C1C(=O)c2[nH]cc3c2C(=C1Br)NCC3` [MAKALUVAMINE O]: the selectivity ratio in [1] is over 5.1. Also, the result in the data set filed under Homo sapiens was inactive. Also, the IC50 in the data set with Plasmodium falciparum (setting [10]) turned out to be 0.94 µg/mL (≈ 3.52 µM). For the same molecule, the Ki entry in data set [8] and in [9] was “Not Active” throughout. Besides, the Activity result in the data set on Vero is reported as “Non-toxic”.
Consider `C[C@H]1CC[C@H]2C(C)(C)CCC[C@]23Oc2ccc(O)c(Cl)c2C[C@]13C`, for which, in [1], the selectivity ratio was over 1.4. Moreover, the inhibition at 6.25 µg/mL in data set [6] turned out to be 38%. In addition, in the data set filed under Homo sapiens, the result was inactive. Further, the concentration for half-maximal inhibition (IC50) in the data set with Plasmodium falciparum (setting [10]) was 3.4 µg/mL (≈ 9.74 µM). The Activity entry with Vero is listed as “Non-toxic”.
The molecule `CC(=O)Oc1ccc2c(c1)C[C@]1(C)[C@@H](C)CC[C@H]3C(C)(C)CCC[C@]31O2` [AUREOL ACETATE] gave an inhibition at 6.25 µg/mL in data set [6] of 34%. Further, in the data set listed under Homo sapiens, the outcome was inactive. Also, the 50% inhibitory concentration (IC50) entry in the data set on Plasmodium falciparum is listed as “Not Active”. For the same molecule, in the data set on Vero, the Activity result is reported as “Non-toxic”.
The corresponding values for `COc1ccc2c(c1)C[C@]1(C)[C@@H](C)CC[C@H]3C(C)(C)CCC[C@]31O2` are 53%, “inactive”, “Not Active” and “Non-toxic”.
For `CN1C(=N)N/C(=C/c2c[nH]c3ccccc23)C1=O`, the outcome in the data set listed under Homo sapiens was inactive. Moreover, in the data set with Plasmodium falciparum, the IC50 result is “Not Active”. Also, the Ki entry in data set [8] and in [9] was “Not Active” each time. For the same molecule, the Activity entry with Vero was “Non-toxic”.
As for `C[C@H]1CC[C@H]2C(C)(C)CCC[C@]23Oc2ccc(OC(=S)N(C)C)cc2C[C@]13C`, in data set [1], the selectivity ratio is over 55. The inhibition at 6.25 µg/mL in [6] was found to be 100%. In addition, the result in the data set filed under Homo sapiens was inactive. For the same molecule, in the data set with Plasmodium falciparum (setting [10]), the concentration for half-maximal inhibition (IC50) turned out to be 0.087 µg/mL (≈ 0.217 µM). In addition, the Activity result in the data set on Vero was “Non-toxic”. Further, in data set [7], the “inhibition (INH)” value was 100% and the MIC was under 6.25 µg/mL.
For the molecule `C/N=C1\NC(=O)/C(=C\c2c[nH]c3ccccc23)N1C` [ISOPLYSIN A], the selectivity ratio in data set [1] is over 4.9. Besides, the result in the data set listed under Homo sapiens was inactive. In the data set on Plasmodium falciparum (setting [10]), the 50% inhibitory concentration (IC50) came out at 0.97 µg/mL (≈ 3.81 µM). Also, the inhibitory constant (Ki) result in data set [8] and in data set [9] was “Not Active” each time. Further, the Activity result with Vero is “Non-toxic”.
As for `C/N=C1\N(C)C(=O)/C(=C\c2c[nH]c3ccccc23)N1C` [METHYLAPLYSINOPSIN], the result in the data set listed under Homo sapiens was inactive. Further, the half-inhibitory concentration (IC50) entry in the data set with Plasmodium falciparum is listed as “Not Active”. Further, the Ki result in [8] and in data set [9] was “Not Active” throughout. Also, the Activity result with Vero is given as “Non-toxic”.
For the molecule `CN1C(=N)N(C)/C(=C/c2c[nH]c3cc(Br)ccc23)C1=O`, the selectivity ratio in [1] is over 14. Moreover, the outcome in the data set filed under Homo sapiens was inactive. In addition, in the data set on Plasmodium falciparum (setting [10]), the IC50 worked out at 0.34 µg/mL (≈ 1.02 µM). Further, the Activity result in the data set on Vero was “Non-toxic”. In addition, the inhibition constant Ki in data set [4] was 2000 nM; in data set [5], 330 nM.

One may read the IC50 as the concentration needed to halve the response being measured. By Ki is commonly meant the dissociation constant of the complex between target and ligand, obtained from inhibition or displacement. Usually inhibition stands for how much of the control response was suppressed. By MIC is commonly meant the lowest concentration found to suppress growth.
